Measured values reported in ChEMBL document CHEMBL4052826, “Design and Synthesis of Novel Reactive Oxygen Species Inducers for the Treatment of Pancreatic Ductal Adenocarcinoma” (J Med Chem, 2018).
pIC50: −log10 of the molar value. Active and inactive are the calls of the source. The calls are words filed in the database; no cut-off is given here.

How the values were obtained:
MIA PaCa-2 [1] = assay: Induction of reactive oxygen species generation in human MIAPaCa2 cells assessed as upregulation of NQO1 expression at 5 uM after 4 to 24 hrs by Western blot analysis; assay type: functional, cell-based
In short: (§1)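 Immunoblotting. Cells (4×10^5) in 60 mm dishes were treated, lysed 30 min at 4°C and quantified by BCA. 40 μg protein was run on SDS-PAGE and transferred to PVDF. Primary antibodies (1:1000) incubated overnight at 4°C, then Dylight 800 secondary, with fluorescent scanning. Bands were normalized to GAPDH or actin loading controls. Mean ± SD, three independent experiments, Student's t-test.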

MIA PaCa-2 [2] = assay: Induction of reactive oxygen species generation in human MIAPaCa2 cells assessed as upregulation of NQO1 gene expression after 4 hrs by Bru-seq analysis; assay type: functional, cell-based
[3] = Induction of compound aggregation
MIA PaCa-2 [4] = assay: Induction of reactive oxygen species generation in human MIAPaCa2 cells at 1.1 to 10 uM after 24 hrs in presence of NAC by H2DCFDA reactivity assay; assay type: functional, cell-based
In short: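 H2DCFDA assay. Trypsinized MIA PaCa-2 cells in suspension were loaded with 20 μM H2DCFDA for 30 min at 37°C, washed and plated at 20,000/well. After 30 min they were treated with compound at 10, 3.3 or 1.1 μM. Fluorescence was read at 493/523 nm over time. DMSO basal and unstained controls were included. NAC pretreatment, where used, was 5 mM for 30 min. Duplicates, three independent experiments.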

PANC-1 [5] = assay: Induction of unfolded protein response in human PANC1 cells assessed as upregulation of GRP78 expression at 5 uM by Western blot analysis; assay type: functional, cell-based; settings: TDE = time-dependent effect
In short: (§2)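 Cells (4×10^5) seeded in 60 mm dishes, cultured in RPMI1640 with 10% FBS, 5% CO2, 37°C, then compound-treated. Lysed 30 min at 4°C, BCA-quantified, 40 μg protein resolved by SDS-PAGE, transferred to PVDF, probed overnight at 4°C with primary antibodies (1:1000; GAPDH or actin loading control), then Dylight 800 secondary; fluorescence scanned. Bands normalized to loading control; mean ± SD, three independent experiments.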

BXPC-3 [6] = assay: Induction of reactive oxygen species generation in human BxPC3 cells assessed as upregulation of HO-1 expression at 5 uM after 4 to 24 hrs by Western blot analysis; assay type: functional, cell-based; in short: as §1
PANC-1 [7] = assay: Cytotoxicity against human PANC1 cells assessed as decrease in cell proliferation after 72 hrs by MTT assay; assay type: functional, cell-based; settings: PANC-1, 72 h
In short: (§3)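 MTT assay. Cells (3000–8000/well) attached overnight in RPMI1640 with 10% FBS; the GR line was kept with 200 nM gemcitabine. Serial dilutions (30 nM–10 μM for most lines) were applied for 72 h. MTT was added at a final 300 μg/mL for 3 h at 37°C, formazan was dissolved in DMSO and A570 read. Inhibition = (1 − OD treated/OD control) × 100. IC50 given as mean ± SD, three independent experiments.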

BXPC-3 [8] = assay: Cytotoxicity against human BxPC3 cells assessed as decrease in cell proliferation after 72 hrs by MTT assay; assay type: functional, cell-based; settings: BXPC-3, 72 h; in short: as §3
MIA PaCa-2 [9] = assay: Induction of reactive oxygen species generation in human MIAPaCa2 cells assessed as upregulation of HO-1 expression at 5 uM after 4 to 24 hrs by Western blot analysis; assay type: functional, cell-based; in short: as §1
MIA PaCa-2 [10] = assay: Induction of unfolded protein response in human MIAPaCa2 cells assessed as upregulation of DDIT3 gene expression after 4 hrs by Bru-seq analysis; assay type: functional, cell-based
[11] = Induction of compound colloidal behavior
[12] = Cytotoxicity against HPDEC assessed as decrease in cell proliferation after 72 hrs by MTT assay; assay type: cell-based; settings: Homo sapiens; in short: as §3
MIA PaCa-2 [13] = assay: Downregulation of Sp4 gene expression in human MIAPaCa2 cells at IC50 to 3 times IC50 after 4 hrs by Bru-seq analysis; assay type: functional, cell-based
MIA PaCa-2 [14] = assay: Cytotoxicity against gemcitabine-resistant human MIAPaCa2 cells assessed as decrease in cell proliferation after 72 hrs by MTT assay; assay type: functional, cell-based; settings: MIA PaCa-2, 72 h; in short: as §3
PANC-1 [15] = assay: Induction of unfolded protein response in human PANC1 cells assessed as upregulation of CHOP expression at 5 uM by Western blot analysis; assay type: functional, cell-based; settings: TDE = time-dependent effect; in short: as §2
MIA PaCa-2 [16] = assay: Cytotoxicity against human MIAPaCa2 cells assessed as decrease in cell proliferation after 72 hrs in presence of NAC by MTT assay; assay type: functional, cell-based
In short: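 MIA PaCa-2 cells were treated for 72 h with compound in the presence of 5 mM NAC. Viability was read by MTT (final 300 μg/mL, 3 h, A570). Mean ± SD of three independent experiments.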

MIA PaCa-2 [17] = assay: Inhibition of mtDNA transcription from LSP promoter in human MIAPaCa2 cells at 3 times IC50 after 4 hrs by Bru-seq analysis; assay type: functional, cell-based
In short: (§4)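 Nascent RNA sequencing (Bru-seq): 4×10^6 MIA PaCa-2 cells seeded in 10 cm dishes, treated next day for 4 h with drug or DMSO. Bromouridine (2 mM final) added for the last 30 min. Total RNA taken in TRIZOL; labeled RNA immunocaptured, converted to cDNA libraries and deep sequenced. Signal compared with DMSO-treated cells.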

MIA PaCa-2 [18] = assay: Downregulation of COX-3 expression in human MIAPaCa2 cells at 5 uM after 4 to 24 hrs by Western blot method; assay type: functional, cell-based; in short: as §1
MIA PaCa-2 [19] = assay: Downregulation of Sp3 gene expression in human MIAPaCa2 cells at IC50 to 3 times IC50 after 4 hrs by Bru-seq analysis; assay type: functional, cell-based
BXPC-3 [20] = assay: Induction of unfolded protein response in human BxPC3 cells assessed as upregulation of CHOP expression at 5 uM by Western blot analysis; assay type: functional, cell-based; settings: TDE = time-dependent effect; in short: as §1
MIA PaCa-2 [21] = assay: Induction of unfolded protein response in human MIAPaCa2 cells assessed as upregulation of GRP78 expression at 5 uM by Western blot analysis; assay type: functional, cell-based; settings: TDE = time-dependent effect; in short: as §2
MIA PaCa-2 [22] = assay: Downregulation of Sp1 gene expression in human MIAPaCa2 cells at IC50 to 3 times IC50 after 4 hrs by Bru-seq analysis; assay type: functional, cell-based
MIA PaCa-2 [23] = assay: Induction of unfolded protein response in human MIAPaCa2 cells assessed as upregulation of CHOP expression at 5 uM by Western blot analysis; assay type: functional, cell-based; settings: TDE = time-dependent effect; in short: as §1
MIA PaCa-2 [24] = assay: Inhibition of mtDNA transcription from HSP1 promoter in human MIAPaCa2 cells at 3 times IC50 after 4 hrs by Bru-seq analysis; assay type: functional, cell-based; in short: as §4
MIA PaCa-2 [25] = assay: Induction of reactive oxygen species generation in human MIAPaCa2 cells assessed as upregulation of HMOX1 gene expression after 4 hrs by Bru-seq analysis; assay type: functional, cell-based
MIA PaCa-2 [26] = assay: Cytotoxicity against human MIAPaCa2 cells assessed as decrease in cell proliferation after 72 hrs by MTT assay; assay type: functional, cell-based; settings: MIA PaCa-2, 72 h; in short: as §3
MIA PaCa-2 [27] = assay: Induction of unfolded protein response in human MIAPaCa2 cells assessed as upregulation of HSPA5 gene expression after 4 hrs by Bru-seq analysis; assay type: functional, cell-based; in short: as §4
MIA PaCa-2 [28] = assay: Induction of apoptosis signaling in human MIAPaCa2 cells at 3 times IC50 after 4 hrs by IPA analysis; assay type: functional, cell-based
PANC-1 [29] = assay: Induction of reactive oxygen species generation in human PANC1 cells assessed as upregulation of HO-1 expression at 5 uM after 4 to 24 hrs by Western blot analysis; assay type: functional, cell-based; in short: as §1
BXPC-3 [30] = assay: Induction of unfolded protein response in human BxPC3 cells assessed as upregulation of GRP78 expression at 5 uM by Western blot analysis; assay type: functional, cell-based; settings: TDE = time-dependent effect; in short: as §1
BXPC-3 [31] = assay: Induction of reactive oxygen species generation in human BxPC3 cells assessed as upregulation of NQO1 expression at 5 uM after 4 to 24 hrs by Western blot analysis; assay type: functional, cell-based; in short: as §1
MIA PaCa-2 [32] = assay: Inhibition of mtDNA transcription from HSP2 promoter in human MIAPaCa2 cells at 3 times IC50 after 4 hrs by Bru-seq analysis; assay type: functional, cell-based; in short: as §4

With `CC(=O)c1cccc(NC2=CC(=O)c3ncncc3C2=O)c1` the Activity (MIA PaCa-2 [1]) was “inactive”, the Activity (MIA PaCa-2 [2]) was “Dose-dependent effect” and the Activity [3] was “Active”. The Activity (MIA PaCa-2 [4]) was “inactive”, the Activity (PANC-1 [5]) was “Tde” and the Activity (BXPC-3 [6]) was “Active”. The pIC50 (PANC-1 [7]) was 6.05, the pIC50 (BXPC-3 [8]) was 5.28 and the Activity (MIA PaCa-2 [9]) was “Active”. For the same molecule, the Activity (MIA PaCa-2 [10]) was “Dose-dependent effect”, the Activity [11] was “Active” and the pIC50 [12] was 5.35. For the same molecule, the Activity (MIA PaCa-2 [13]) was “inactive”, the pIC50 (MIA PaCa-2 [14]) was 5.44 and the Activity (PANC-1 [15]) was “Tde”. For the same molecule, the Activity (MIA PaCa-2 [16]) was “inactive”, the inhibition (MIA PaCa-2 [17]) was “Active” and the Activity (MIA PaCa-2 [18]) was “Active”. For the same molecule, the Activity (MIA PaCa-2 [19]) was “inactive”, the Activity (BXPC-3 [20]) was “Tde” and the Activity (MIA PaCa-2 [21]) was “Tde”. For the same molecule, the Activity (MIA PaCa-2 [22]) was “inactive”, the Activity (MIA PaCa-2 [23]) was “Tde” and the inhibition (MIA PaCa-2 [24]) was “inactive”. For the same molecule, the Activity (MIA PaCa-2 [25]) was “Dose-dependent effect”, the pIC50 (MIA PaCa-2 [26]) was 5.64 and the Activity (MIA PaCa-2 [27]) was “Dose-dependent effect”. The Activity (MIA PaCa-2 [28]) was “Active”, the Activity (PANC-1 [29]) was “inactive” and the Activity (BXPC-3 [30]) was “Tde”. The Activity (BXPC-3 [31]) was “inactive” and the inhibition (MIA PaCa-2 [32]) was “Active”.

With `Nc1ccc(-c2ccc(NC3=CC(=O)c4ncncc4C3=O)cc2)cc1` the pIC50 (PANC-1 [7]) was 5.43, the pIC50 (BXPC-3 [8]) was 5.46 and the pIC50 (MIA PaCa-2 [26]) was 5.60.

In the case of `O=C(NCCC[P+](c1ccccc1)(c1ccccc1)c1ccccc1)c1cccc(NC2=CC(=O)c3ncncc3C2=O)c1`, the pIC50 (PANC-1 [7]) was 4.84, the pIC50 (BXPC-3 [8]) was 4.67 and the pIC50 [12] was 4.61. The pIC50 (MIA PaCa-2 [14]) was 4.79.

With `COc1cc(NC2=CC(=O)c3ncncc3C2=O)cc(OC)c1OC` the Activity [3] was “Active”, the Activity (MIA PaCa-2 [4]) was “inactive” and the pIC50 (PANC-1 [7]) was 6.10. For the same molecule, the pIC50 (BXPC-3 [8]) was 5.80, the Activity [11] was “Active” and the pIC50 [12] was 5.49. The pIC50 (MIA PaCa-2 [14]) was 5.70, the Activity (MIA PaCa-2 [16]) was “inactive” and the pIC50 (MIA PaCa-2 [26]) was 5.82.

Molecule `COc1ccc(-c2ccc(NC3=CC(=O)c4ncncc4C3=O)cc2)cc1` has a pIC50 (PANC-1 [7]) of 5.64, a pIC50 (BXPC-3 [8]) of 5.46 and a pIC50 (MIA PaCa-2 [26]) of 5.68.

For `COc1ccc(NC2=CC(=O)c3ncncc3C2=O)cc1`, the pIC50 (PANC-1 [7]) was 6.10, the pIC50 (BXPC-3 [8]) was 5.77 and the pIC50 (MIA PaCa-2 [26]) was 5.72.
